Measured values from ChEMBL document CHEMBL3352380, “Development of benzo[d]oxazol-2(3H)-ones derivatives as novel inhibitors of Mycobacterium tuberculosis InhA” (Bioorg Med Chem, 2014).
≈ marks a conversion by molar mass, not a printed value.

These molecules were tested on Mycobacterium tuberculosis (assay: Antimicrobial activity against extensively drug-resistant Mycobacterium tuberculosis XDR-TB after 28 days by two-fold agar dilution method). Settings: 672 h.
Format: functional
Summary of the method: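 Two-fold serial dilutions in Middlebrook 7H11 agar with OADC supplement, final 50 to 0.78 µg/mL. Inoculum from fresh 7H11/OADC slants, adjusted to 1 mg/mL wet weight in 0.05% Tween 80 saline and diluted 10^-2 (~10^7 cfu/mL), spotted onto drug-containing agar tubes. Incubated at 37 °C; MIC is the lowest concentration inhibiting growth, read at 28 days.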

Going from `O=C(Cn1c(=O)oc2ccccc21)NCc1ccco1` to `O=C(Cn1c(=O)oc2ccccc21)NCc1cccs1`, the MIC rises from 11.5 µM (≈ 3.12 µg/mL) to 21.7 µM (≈ 6.25 µg/mL) (1.9-fold).

First: NNC(=O)c1ccncc1 [ISONIAZID]
Second: O=C(Cn1c(=O)oc2cc([N+](=O)[O-])ccc21)NCc1cccs1
The MIC of the first is 2.4-fold higher: 45.6 µM (≈ 6.25 µg/mL) for the first, 18.8 µM (≈ 6.25 µg/mL) for the second.

Compared with `CC[C@@H](CO)NCCN[C@@H](CC)CO` [ETHAMBUTOL], `O=C(Cn1c(=O)oc2cc([N+](=O)[O-])ccc21)Nc1nc2ccc([N+](=O)[O-])cc2s1` is 1.6-fold lower in MIC: 24.5 µM (≈ 5 µg/mL) for the first, 15 µM (≈ 6.25 µg/mL) for the second.

`O=C(Cn1c(=O)oc2cc(Cl)ccc21)Nc1nc2ccccc2s1` and `O=C(Cn1c(=O)oc2ccccc21)Nc1nc2ccccc2s1` are within 1.5-fold of each other in MIC: 34.7 µM (≈ 12.5 µg/mL) for the first, 38.4 µM (≈ 12.5 µg/mL) for the second.

`O=C(Cn1c(=O)oc2cc(Cl)ccc21)Nc1ncc([N+](=O)[O-])s1` and `O=C(Cn1c(=O)oc2cc([N+](=O)[O-])ccc21)Nc1ncc([N+](=O)[O-])s1` are within 1.5-fold of each other in MIC: 17.6 µM (≈ 6.25 µg/mL) for the first, 17.1 µM (≈ 6.25 µg/mL) for the second.

`CO[C@H]1/C=C/O[C@@]2(C)Oc3c(C)c(O)c4c(O)c(c(/C=N/N5CCN(C)CC5)c(O)c4c3C2=O)NC(=O)/C(C)=C\C=C\[C@H](C)[C@H](O)[C@@H](C)[C@@H](O)[C@@H](C)[C@H](OC(C)=O)[C@@H]1C` [RIFAMPIN] gave an MIC of 30.4 µM (≈ 25 µg/mL).
